# Assay results as given in the RNAGym collection of RNA variant scans (doi:10.1101/gad.245936.114).
# This sample holds only a part of the variants without activity.
# B1: tRNA (parent)
# chain: CUCUCGGUAGCCAAGUUGGUUUAAGGCGCAAGACUUUAAUUUAUCACUACGAAAUCUUGAGAUCGGGCGUUCGACUCGCCCCCGGGAGAUUUUUUCCUCGAGCAA
# Variants of: B1
# Assay: nonsense suppression (GFP-seq) (ratio to wild type); higher = more function; SUP4oc tRNA, yeast GFP reporter sort-seq
# In short: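 Yeast were grown in raffinose/galactose medium with 80 mg/L adenine, each strain bearing a genome-integrated ochre-suppressor tRNA variant from a ~3% random-mutation library, a galactose-driven GFP ochre reporter, and RFP. After sorting into GFP/RFP bins, every bin was sequenced on an Illumina platform at phred ≥30. The GFPSEQ value, a measure of nonsense suppression, is the weighted bin median GFP/RFP relative to the unmutated parent tRNA, using each variant's estimated cell share per bin as the weight. Only variants with ≥100 reads and ≥30 cells were included.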
row,Variant,nonsense suppression
1,CUCUCGGUAGCCAAGUUGGUUUUAGGCGCAAGACUUUAAUUUAUCACUACGAAAUCUUGAGAACGGGCGUUCGACUCGCCCCCGGGAGAUUUUUUCCUCGAGCAA [A23U U63A],0.207
2,CUCUCGGUAGCCAAGUUGGUUUGAGGCGCAAGACUUUAAUUUAUCACUACGAAAUCUUGGGAUCGGGCGUUCGACUCGCCCCCGGGAGAUUUUUUCCUCGAGCAA [A23G A60G],0.0474
3,CUCUCGGUAGCCAAGUUGGUUUGAGGCGCAAGACUUUAAUUUAUCACUACGAAAUCUUGCGAUCGGGCGUUCGACUCGCCCCCGGGAGAUUUUUUCCUCGAGCAA [A23G A60C],0.241
4,CUCUCGGUAGCCAAGUUGGUUUUAGGCGCAAUACUUUAAUUUAUCACUACGAAAUCUUGAGAGCGGGAGAUCGCCUCGCCCCCGGGAGAUUUUUUCCUCGAGCAA [A23U G32U U63G C68A U70A A74C],≤ 0.026
5,CUCUCGGUAGCCAAGUUGGUUUUAGGCGCAAGACUUUAAUUUAUCACUACGAAAUCUUGAGAUCCGGCGUUAGACUCGCCCCCGGGAGAUUUUUUCCUCGAGCAA [A23U G65C C72A],≤ 0.026
6,CUCUCGGUAGCCAAGUUGGUUUGAGGCGCAAGACUUUAAUUUAUCACUACGAAAUCUUCAGAUCGGGCGUUCGACUCGCCCCCGGGAGAUUUUUUCCUCGAGCAA [A23G G59C],≤ 0.026
7,CUCUCGGUAGCCAAGUUGGUUUGAGGCGCAAGACUUUAAUUUAUCACUACGAAAUCUUGAGAUCGGGUGUUCGACUCGCCCCCGGGAGAUUUUUUCCUCGAGCAA [A23G C68U],0.182
8,CUCUCGGUAGCCAAGUUGGUUUGAGGCGCUAGACUUUAAUUUAUCACUACGAAAUCUUGAGAUCGGGCGUUCGACUCGCCCCCGGGAGAUUUUUUCCUCGAGCAA [A23G A30U],0.0397
9,CUCUCGGUAGCCAAGUUGGUUUUAGGCGCAAGACUUUAAUUUAUCACUACGAAAUGUUGAGAUCGGGCGCUCGACUCGCCCCCGGGAGAUUUUUUCCUCGAGCAA [A23U C56G U70C],≤ 0.026
10,CUCUCGGUAGCCAAGUUGGUUUUAGGCGCAAGACUUUAAUUUAUCACUACGAAAUCUUGAGAUCGGGCGUUCGACUCGCCCCCGGAAGAUUUUUUCCUCGAGCAA [A23U G86A],≤ 0.026
11,CUCUCGGUAGCCAAGUUGGUUUGAGGCGCAAGCCUUUAAUUUAUCACUACGAAAUCUUGAGAUCGAGCGUUCGACUCGCCCCCGGGAGAUUUUUUCCUCGAGCAA [A23G A33C G66A],≤ 0.026
12,CUCUCGGUAGCCAAGUUGGUUUUAGGCGCAAGACUUUAAUUUAUCACUACGAAAUCUUGAGAUCGGGCGUUCGACUCGCGCCCGGGAGAUUUUUUCCUCGAGCAA [A23U C80G],≤ 0.026
13,CUCUCGGUAGCCAAGUUGGUUUUAGGCGCAAGACUUUAAUUUAUCACUACGAAACCUUGCGAUCGGGCUUUCGACUCGCCCCCGCGAGAUUUUUUCCUCGAGCAA [A23U U55C A60C G69U G85C],≤ 0.026
14,CUCUCGGUAGCCAAGUUGGUUUGAGGCGCAAGACUUUAAUUUAUCACUACGAAAUCUUGAGAUCGGGCCUUCGACUCGCCCCCGGGAGAUUUUUUCCUCGAGCAA [A23G G69C],≤ 0.026
15,CUCUCGGUAGCCAAGUUGGUUUGAGGCGUAAGACUUUAAUUUAUCACUACGAAAUCUUGAGAUCGGGCGUUCGACUCGCCCCCGGGAGAUUUUUUCCUCGAGCAA [A23G C29U],0.142
16,CUCUCGGUAGCCAAGUUGGUUUUAGGCGGAAGACUUUAAUUUAUCACUACGAAAUCUUGAGAUCGGGCGUUCGACUCGCCCCCGGGAGAUUUUUUCCUCGAGCAA [A23U C29G],≤ 0.026
17,CUCUCGGUAGCCAAGUUGGUUUUAGGCGUAAGACUUUAAUUUAUCACUACGAAAUCUUGAGAUCGGGCGUUCGACUCGCCCCCGGGAGAUUUUUUCCUCGAGCAA [A23U C29U],0.112
18,CUCUCGGUAGCCAAGUUGGUUUGAGGCGCAAGACUUUAAUUUAUCACUACGAAAGCUUGAGAUCGGGCGUUCGACUCGCCCCCGGGAGAUUUUUUCCUCGAGCAA [A23G U55G],≤ 0.026
19,CUCUCGGUAGCCAAGUUGGUUUGAGGCGCAAGACUUUAAUUUAUCACUACGAAACCUUGAGAUCGGGCGUUCGACUCGCCCCCGGGAGAUUUUUUCCUCGAGCAA [A23G U55C],0.0273
20,CUCUCGGUAGCCAAGUUGGUUUACGGCGCAAGACUUUAAUUUAUCACUACGAAAUCUUGAGAUCGGGCGUUCGACUCGCCCCCGGGAGAUUUUUUCCUCGAGCAA [A24C],1.13
21,CUCUCGGUAGCCAAGUUGGUUUGAGGCGCAAGAAUUUAAUUUAUCACUACGAAAUCUUGAGAUCGGGCGUUCGACUCGCCCCCGGGAGAUUUUUUCCUCGAGCAA [A23G C34A],≤ 0.026
22,CUCUCGGUAGCCAAGUUGGUUUUAGGCGCAAGACUUUAAUUUAUCACUACGAAAUCUUGGGAUCGGGCGUUCGACUCGCCCCCGGGAGAUUUUUUCCUCGAGCAA [A23U A60G],0.0537
23,CUCUCGGUAGCCAAGUUGGUUUUAGGCCCAAGACUUUAAUUUAUCACUACGAAAUCUUGAGAUCGGGCGUUCGACUCGCCCCCGGGAGAUUUUUUCCUCGAGCAA [A23U G28C],≤ 0.026
24,CUCUCGGUAGCCAAGUUGGUUUGAGGCGCAAGACUUUAAUUUAUCACUACGAAAUCUUGACAUCGGGCGUUCGACUCGCCCCCGGGAGAUUUUUUCCUCGAGCAA [A23G G61C],0.113
25,CUCUCGGUAGCCAAGUUGGUUUUAGGCGCUAGACUUUAAUUUAUCACUACGAAAUCUUGAGAUCGGGCGUUCGACUCGCCCCCGGGAGAUUUUUUCCUCGAGCAA [A23U A30U],0.0282
26,CUCUCGGUAGCCAAGUUGGUUUGAGGCGCAAGACUUUAAUUUAUCACUACGAAAUCUUGAGAUCGGUCGUUCGACUCGCCCCCGGGAGAUUUUUUCCUCGAGCAA [A23G G67U],≤ 0.026
27,CUCUCGGUAGCCAAGUUGGUUUUAGGCGCAAGACUUUAAUUUAUCACUACGAAAUCUUGAGAUCGGACGUUCGACUCGCCCCCGGGAGAUUUUUUCCUCGAGCAA [A23U G67A],≤ 0.026
